Results as given in ChEMBL document CHEMBL1137987, “O-alkoxyamidine prodrugs of furamidine: in vitro transport and microsomal metabolism as indicators of in vivo efficacy in a mouse model of Trypanosoma brucei rhodesiense infection” (J Med Chem, 2004).
pIC50: −log10 of the molar value.

Legend:
[1] = test system: Trypanosoma brucei rhodesiense; assay: In vitro inhibitory activity against Trypanosoma brucei rhodesiense evaluated in vitro
Mus musculus [2] = assay: In vivo effect on average days of survival was measured upon oral dose at 400 mg/kg in STIB900 mouse model; type: functional
Summary of the method: (§1)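 Mice infected with T. b. rhodesiense STIB900 got four daily doses: intraperitoneal for the parent amidine (4 × 10 mg/kg), oral for the prodrugs (4 × 25, 4 × 50 or 4 × 100 mg/kg/day). Read-out is mean days of survival per group, followed to 60 days.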

Mus musculus [3] = assay: In vivo effect on average days of survival was measured upon intraperitoneal dose at 40 mg/kg in STIB900 mouse model; type: functional
Summary of the method: as §1

Caco-2 [4] = assay: Apparent permeability determined across the Caco-2 cell monolayers in both apical (AP) to basolateral (BL) directions; type: functional, cell-based; details: Homo sapiens
Mus musculus [5] = assay: In vivo effect (cures) determined by number of mice that survived (0) and are parasite free (8) for 60 days upon intraperitoneal dose, observed in STIB900 mouse model; type: functional
Summary of the method: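 T. b. rhodesiense STIB900 acute infection in mice, 4 mice per group (8 in one group). Four daily doses (4 × mg/kg/day); the parent amidine was given intraperitoneally and the prodrugs orally. A cure is a mouse surviving and parasite-free at 60 days, reported as cured/treated.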

Caco-2 [6] = assay: Apparent permeability determined across the Caco-2 cell monolayers in both basolateral (BL) to apical (AP) directions; type: functional, cell-based; details: Homo sapiens
Mus musculus [7] = assay: In vivo effect (cures) determined by number of mice that survived (1) and are parasite free (4) for 60 days upon oral dose, observed in STIB900 mouse model
[8] = Half-life in human liver microsomes was determined; type: ADME, Microsome
Summary of the method: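 Substrate at 10 µM final (from 5 mM methanol stocks) in 100 mM potassium phosphate pH 7.4 with 0.2 mg/mL pooled human liver microsomes. Preincubated 5 min, then started with 1 mM NADPH. Samples taken at 0–90 min, quenched with acetonitrile on ice, centrifuged, and supernatant analysed by HPLC-UV or LC-MS. Half-life from substrate loss.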

Mus musculus [9] = assay: In vivo effect (cures) determined by number of mice that survived (2) and are parasite free (4) for 60 days upon oral dose, observed in STIB900 mouse model
Mus musculus [10] = assay: In vivo effect on average days of survival was measured upon oral dose at 100 mg/kg in STIB900 mouse model; type: functional
Summary of the method: as §1

Mus musculus [11] = assay: In vivo effect on average days of survival was measured upon oral dose at 200 mg/kg in STIB900 mouse model; type: functional
Summary of the method: as §1

Mus musculus [12] = assay: In vivo effect (cures) determined by number of mice that survived (4) and are parasite free (4) for 60 days upon oral dose, observed in STIB900 mouse model

| SMILES | pIC50 [1] | Survival days (Mus musculus [2]) | Survival days (Mus musculus [3]) | Papp (Caco-2 [4]) | Dose (Mus musculus [5]) [mg/kg] | Papp (Caco-2 [6]) | Dose (Mus musculus [7]) [mg/kg] | half-life [8] [min] | Dose (Mus musculus [9]) [mg/kg] | Survival days (Mus musculus [10]) | Survival days (Mus musculus [11]) | Dose (Mus musculus [12]) [mg/kg] |
| --- | --- | --- | --- | --- | --- | --- | --- | --- | --- | --- | --- | --- |
| N=C(NO)c1ccc(-c2ccc(-c3ccc(/C(N)=N\O)cc3)o2)cc1 | 4.18 | 50 | – | – | – | – | – | – | – | – | – | – |
| N=C(N)c1ccc(-c2ccc(-c3ccc(C(=N)N)cc3)o2)cc1 [FURAMIDINE] | 8.35 | – | >46 | 3.8e-07 | 40 | 8.5e-07 | – | – | – | – | – | – |
| CCCONC(=N)c1ccc(-c2ccc(-c3ccc(C(=N)NOCCC)cc3)o2)cc1 | 6.33 | >47.5 | – | – | – | – | 400 | 60 | – | – | – | – |
| CC(C)ONC(=N)c1ccc(-c2ccc(-c3ccc(C(=N)NOC(C)C)cc3)o2)cc1 | 4.90 | 48 | – | – | – | – | – | – | 400 | – | – | – |
| CONC(=N)c1ccc(-c2ccc(-c3ccc(C(=N)NOC)cc3)o2)cc1 [PAFURAMIDINE] | 4.84 | >60 | – | 6.04e-05 | – | 3.75e-05 | 100 | 4.16 | 200 | >60 | >60 | 400 |
| CCONC(=N)c1ccc(-c2ccc(-c3ccc(C(=N)NOCC)cc3)o2)cc1 | 6.19 | >60 | – | 5.9e-06 | – | 3.7e-06 | – | 32 | – | 32 | – | 400 |
| CCCCONC(=N)c1ccc(-c2ccc(-c3ccc(C(=N)NOCCCC)cc3)o2)cc1 | 5.72 | 9 | – | – | – | – | – | – | – | – | – | – |
| CCCCCCONC(=N)c1ccc(-c2ccc(-c3ccc(C(=N)NOCCCCCC)cc3)o2)cc1 | 5.24 | 6 | – | – | – | – | – | – | – | – | – | – |
